From PubChem BioAssay
FLuc stim CS – FLuc activators, initial screening, artefact control for FLuc-dependent activation tests, biochemical, ATPlite luminescence | ATPlite luciferase biochemical, 10 min; 0 = ATP-free wells, 1 = DMSO control | AID 1027, 2008 | 200,000 tested, under 10 active | Luciferin 4-monooxygenase (Photinus pyralis), P08659 | activation factor at 10 µM;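 active means luciferase activation factor, scaled between plate controls, of at least 2 with compound at 10 µM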
Target sequence (P08659 whole entry, looked up): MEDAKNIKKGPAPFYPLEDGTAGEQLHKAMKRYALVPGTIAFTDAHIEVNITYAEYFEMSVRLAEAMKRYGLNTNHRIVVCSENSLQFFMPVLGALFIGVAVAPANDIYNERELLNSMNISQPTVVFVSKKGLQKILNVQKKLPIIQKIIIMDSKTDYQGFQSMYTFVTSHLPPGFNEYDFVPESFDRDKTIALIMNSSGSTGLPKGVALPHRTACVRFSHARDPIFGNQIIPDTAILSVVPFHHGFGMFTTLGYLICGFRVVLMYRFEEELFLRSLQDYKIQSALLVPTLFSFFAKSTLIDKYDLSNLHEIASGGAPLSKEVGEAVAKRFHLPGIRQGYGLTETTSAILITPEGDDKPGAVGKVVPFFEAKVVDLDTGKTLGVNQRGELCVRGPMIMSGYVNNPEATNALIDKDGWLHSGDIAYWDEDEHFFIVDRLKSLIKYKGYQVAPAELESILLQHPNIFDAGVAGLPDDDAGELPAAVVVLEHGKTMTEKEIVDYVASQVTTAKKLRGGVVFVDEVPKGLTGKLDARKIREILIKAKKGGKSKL
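Material: Luciferase/luciferin reagent mix; Doses: test compounds dosed from 2 mM stocks in 100% DMSO; Schedule: 10 min incubation after luciferase reagent addition, room temperature; Measured by: luminescence from luciferase reaction; Read-out: luminescence gain marking luciferase activators.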
STAT1 act – STAT1 signaling activators, primary screen, cell-based, HTS, luciferase reporter | hit rate 2.6% among 200,000 | NIH 3T3 STAT1-luciferase reporter, IFN-gamma, luminescence; 100% = IFN-gamma alone, no compound | AID 932, 2007 | activation (% of control), % at 5.5 µM;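 active means activation above the screen-wide mean activation plus 3 SD, cut at about 130% in these data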;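 further: raw ratio to IFN-gamma control signal so 100% means no change and 0% no light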
FLuc inhib CS – firefly luciferase enzyme inhibitors, primary screen, artefact control for luciferase-based inhibitor screens, biochemical, luminescence, ATPLite; hit rate 1.5% among 200,000; inhibition, % at 10 µM; 10 min; Luciferin 4-monooxygenase (Photinus pyralis), P08659;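 active means inhibition above about 50% when tested at 10 µM, limit read from the data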
NF-kB expr up – activators of NF-kB expression in neurons, primary screen, cell-based, HTS; human neuronal cells, NF-kB reporter expression; stronger effect = higher value; fold change at 12.5 µM; hit rate 1.6% among 190,000; AID 1239, 2008; in the data active means fold change above about 3.3
APP 5'UTR act – activators of APP 5'UTR luciferase reporter, primary screen, SH-SY5Y cells | hit rate 1% among 190,000 | SH-SY5Y APP 5'UTR luciferase reporter, luminescence; zero percent = DMSO vehicle wells | activation, % at 2 µM | AID 1276, 2008;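 active means activation above a set limit, based on mean plus 3 SD of controls, cut at about 140% in these data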
Numbers without * were called inactive; . = no result given. Shown are actives, neighbours in structure and some others; about 4.1% of the full set was active somewhere.

SMILES | FLuc stim CS | STAT1 act | FLuc inhib CS | NF-kB expr up | APP 5'UTR act
CCc1ccc2nc3nc(C)cc(C)c3c(N)c2c1 | 1.1 | 135.8* | -7.1 | 1.69 | 18.0
COC(=O)c1ccc(NC(=S)NC2c3ccccc3CC2O)cc1 (stereo not drawn) | 1 | 99.2 | -3.8 | 4.04* | 3.9
Fc1cccc(Cl)c1Cn1nnc(-c2ccc3c(c2)OCO3)n1 | 0.9 | 119.3 | 11.7 | 3.57* | 67.7
N#C/C(=C\c1cc([N+](=O)[O-])c(N2CCOCC2)cc1N1CCOCC1)c1nc2ccccc2[nH]1 | 1 | 106.7 | -4.7 | 0.46 | -3.7
Cc1cccc(N=C2NN=C(c3ccc4c(c3)OCCO4)CS2)c1 | 0.2 | 111.4 | 81.2* | 0.94 | 140.0*
O=C(c1ccc(-c2ccccc2)c(F)c1)C1CCCN(C(=O)c2cncs2)C1 (stereo not drawn) | 1.1 | 93.2 | -8.4 | 1.09 | 4.0
Cn1[nH]c(C(F)(F)F)c(C=Nc2ccc(Cl)cc2)c1=O | 1.1 | 99.1 | -5.2 | 1.18 | 182.5*
Cc1ccc(S(=O)(=O)N2CCOCC2)cc1NC(=O)COC(=O)Cc1ccsc1 | 1.1 | 90.0 | -8.0 | 0.94 | -2.4
COc1nc(-c2ccccc2)nnc1-c1ccccc1 | 0.6 | 155.6* | 35.2 | 6.17* | 179.9*
O=C(CSc1ccc(-c2nc3ccccc3[nH]2)cn1)Nc1ccc(S(=O)(=O)N2CCCC2)cc1 | 0.9 | 101.6 | 14.8 | 1.01 | -5.5
O=C(CSc1ccc(Cl)cc1)Nc1cccc(-c2nc3ncccc3o2)c1 | 1 | 109.3 | -4.7 | 1.26 | -6.4
CCCCC(CC)C(=O)Nc1ccc(Nc2ccccc2)cc1 (stereo not drawn) | 1 | 101.0 | -4.7 | 1.07 | 10.1
CC(NC(=O)Cn1c(NCCO)nc2ccccc21)C1CC2CCC1C2 (stereo not drawn) | 1 | 133.5* | 0.0 | 1.26 | 1.4
Cn1cccc1/C=C1/SC(=O)N(CC(=O)N2CCCC2)C1=O | 1.1 | 96.5 | -6.6 | 1.25 | 5.1
CCCCNC(=O)c1cc(-c2ccc(OC)cc2)on1 | 0.9 | 119.8 | 14.8 | 3.57* | 34.6
O=C1CC(Cc2ccccc2)C(=O)N1Cc1ccco1 (stereo not drawn) | 0.1 | 96.8 | 87.4* | 0.98 | 2.4
COc1ccc(C2CC(c3ccccc3)=NN2c2ccc(N)cc2)cc1 (stereo not drawn) | 1 | 140.8* | -0.7 | 1.45 | 7.1
Cc1ccc(CC2C(=O)N(c3ccc(C)cc3)C(=O)C2C)cc1 (stereo not drawn) | 1 | 108.1 | -3.7 | 2.11 | 28.5
CCOC(=O)Nc1sc(C)nc1-c1ccccc1 | 1.1 | 104.4 | -8.1 | 1.01 | 4.7
O=c1cc(-c2ccc(O)cc2)oc2ccc(O)cc12 | 0.7 | 149.8* | 25.9 | 4.11* | 59.5
Cc1ccc(C(=O)Nc2ccc3c(c2)OCO3)cc1 | 0.1 | 81.6 | 87.6* | 4.94* | 142.5*
C=C(C)CSc1nc2ncccc2[nH]1 | 1 | 104.7 | -1.4 | 1.17 | -4.6
N/C(=N\OC(=O)Cc1cccs1)c1cccc([N+](=O)[O-])c1 | 1 | 114.5 | 2.8 | 1.56 | 4.1
O=C(Cc1ccc(Br)cc1)c1ccc(O)cc1O | 1 | 130.2* | 0.5 | 1.88 | 41.0
O=S(=O)(Nc1cc(Sc2cccc3cccnc23)c(O)c2ccccc12)c1ccc(F)cc1 | 1 | 140.6* | -4.6 | 0.27 | -78.1
SMILES | FLuc stim CS | STAT1 act | FLuc inhib CS | NF-kB expr up | APP 5'UTR act
COc1ccc(O)c(-c2cc(-c3cccc(Br)c3)n[nH]2)c1 | 1 | 102.2 | -2.5 | 3.43* | 84.7
CN(c1ccccc1C(=O)Nc1ccc2c(c1)OCCO2)S(C)(=O)=O | 1.1 | 79.7 | -7.2 | 1.14 | -13.3
CC1=CC2=NC(=O)/C(=C\c3cc(C)n(-c4ccccc4F)c3C)C(=N)N2O1 | 1 | 101.9 | 4.3 | 1.5 | -0.2
CCN1CCN(c2ccc(NC(=O)c3ccccc3F)cc2Cl)CC1 | 0.9 | 131.7* | 6.5 | 2.4 | 75.1
O=C(c1ccc(F)cc1)N1CCN(c2ncccn2)CC1 | 1.1 | 111.5 | -8.2 | 0.95 | 6.6
COc1ccc(C2C(=O)c3ccccc3C2=O)cc1OC | 0.2 | 111.8 | 82.3* | 1.82 | 11.0
Cn1nnc(NC(=O)c2ccc3ccccc3c2)n1 | 0.8 | 100.5 | 24.2 | 1.4 | 18.8
COc1ccc(CC(=O)N2N=C(c3ccncc3)CC2(O)C(F)(F)F)cc1 (stereo not drawn) | 1 | 89.0 | -3.5 | 0.92 | -2.0
c1cncc(-c2csc(NCc3ccco3)n2)c1 | 0.9 | 110.0 | 8.3 | 1.48 | 3.0
Cc1ccc(-c2cnc3cc(C)nn3c2)cc1 | 0.1 | 79.9 | 91.2* | 5.67* | 146.7*
Nc1nc(CN2CCCCCC2)nc(Nc2ccccc2)n1 | 1.1 | 98.4 | -5.8 | 0.74 | 9.8
COc1ccc(CCNC(=O)NC23CC4CC(CC(C4)C2)C3)cc1 | 1 | 104.8 | -2.8 | 1.45 | 3.1
Cc1ccc2c(c1)C(N1CCCC1=O)CC(c1ccco1)N2 (stereo not drawn) | 0.1 | 93.4 | 94.7* | 3.72* | 126.9
Cn1c(SCc2cccc(F)c2)nnc1-c1ccccn1 | 1.1 | 121.6 | -6.3 | 1.85 | 41.1
Brc1cccc(-c2nc(-c3ccncc3)no2)c1 | 0.8 | 117.8 | 15.3 | 1.79 | 36.5
CC(=O)Nc1ccc2nc(-c3ccc(Br)o3)[nH]c2c1 | 0.7 | 133.3* | 33.9 | 1.5 | 72.4
Cc1ccc(N=Cc2c(O)[nH]c3ccccc23)c([N+](=O)[O-])c1 | 0.9 | 130.9* | 11.7 | 1.04 | 159.8*
c1ccc2c(-c3csc(-c4ccncc4)n3)c[nH]c2c1 | 0.8 | 147.3* | 19.5 | 2.19 | 30.8
CC1(C)CC(=O)C2=C(C1)c1c(ccc3ncccc13)NC2c1cccs1 (stereo not drawn) | 1.1 | 99.6 | -6.7 | 0.91 | -6.5
Cc1ccc(C(=O)ONc2ccc(N=NC(=O)c3ccccc3O)cc2)cc1 | 0.7 | 102.2 | 31.5 | 1.95 | 17.3
COc1ccccc1C(=O)NCc1ccc2c(c1)OCO2 | 1 | 106.1 | -1.4 | 1.3 | 26.9
Cc1nc2c(C(=O)N3CCCCC3)cnn2c(C)c1Cc1ccccc1F | 0.8 | 137.6* | 20.8 | 1.45 | 132.1
CCc1ccc2nc(N3C(=O)C(O)=C(C(=O)c4ccco4)C3c3cccs3)sc2c1 (stereo not drawn) | 0.9 | 113.2 | 13.3 | 2.59 | 158.4*
COc1cc(SC)ccc1C(=O)NCCOc1ccc(F)cc1 | 1 | 135.4* | -3.6 | 3.18 | 52.6
COc1cc(CNc2ccc(CNc3ncn[nH]3)cc2)ccc1OCc1ccccc1 | 1 | 129.3* | 1.0 | 1.32 | 7.3
SMILES | FLuc stim CS | STAT1 act | FLuc inhib CS | NF-kB expr up | APP 5'UTR act
Fc1ccc(-n2nnc(-c3cccnc3Cl)n2)cc1 | 0.3 | 143.5* | 65.6* | 5.8* | 148.9*
CNc1nc2[nH]c(=O)c3c(c2s1)OC(N)=C(C#N)C3c1ccccc1 (stereo not drawn) | 1.1 | 90.4 | -7.5 | 1.07 | 9.5
O=C(OC1CCCCC1)c1ccc(NC(=O)C2CCCCC2)cc1 | 1 | 102.5 | -4.4 | 0.81 | -1.6
C=CCn1c(C)cc(C2=NNC(=Nc3ccc(C)cc3)SC2)c1C | 1 | 121.1 | 2.0 | 0.92 | 14.1
O=C(/C=C/c1cccc(Oc2ccccc2)c1)N1CCOCC1 | 0.8 | 139.2* | 18.1 | 2.61 | 144.9*
Cc1cc2ccccc2n1CCNC(=O)C(C)(C)C | 1 | . | 1.6 | 1.07 | -13.8
CC(=O)Nc1ccc2nc(-c3cccs3)[nH]c2c1 | 0.5 | 123.8 | 51.6* | 1.88 | 68.8
